From ChEMBL document CHEMBL3272094 (J Med Chem, 1978)
Active and inactive are the calls of the source. The rule behind the calls is not given here.

Experiments:
[1] = Competitive inhibition of tyrosine hydroxylase (unknown origin); parameters: species or system Homo sapiens
Felis catus = assay: Inhibition of isoproterenol-induced tachycardia in cat at 100 ug/kg; format: functional
Cavia porcellus [2] = species on record: Cavia porcellus; assay: Agonist activity at alpha-adrenergic receptor in guinea pig aortic strip assessed as induction of contraction
In short: (§1)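 Spirally cut thoracic aortic strip (3 cm × 2 mm) from male guinea pig (400–900 g), in modified Krebs at 37.0 °C, gassed 95% O2/5% CO2. Initial tension 0.5 g, equilibrated ≥2 h. Isometric contraction recorded over cumulative dose-response curves, with each dose held until the response levelled (10 min). Responses expressed as % of maximum contraction to 10⁻⁴ M norepinephrine added after the last dose.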

Rattus norvegicus [3] = assay: Hypertensive effect in Wistar rat assessed as increase in blood pressure at 20 umol/kg administered repeatedly in presence of reserpine; format: functional
In short: (§2)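 Reserpine-pretreated rat given repeated iv injections of 20 μmol/kg, then 128 μmol/kg infused over 90 s. Arterial blood pressure recorded continuously, including time to return to preinjection level.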

Rattus norvegicus [4] = assay: Hypertensive effect in Wistar rat assessed as mean pressor response at 10 umol/kg in presence of phentolamine; format: functional
In short: (§3)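 Rats given 1 or 10 μmol/kg iv as a 0.5 mL/kg saline bolus. Mean arterial pressure recorded and the pressor response corrected for the saline injection artifact. Reserpine groups received 2.5 mg/kg ip at 48 and 24 h before. Phentolamine 10 mg/kg iv was given 1 min before dosing. Means ± SEM, n=3–6.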

Rattus norvegicus [5] = assay: Hypertensive effect in Wistar rat assessed as mean pressor response at 1 umol/kg in presence of reserpine; format: functional; in short: as §3
Rattus norvegicus [6] = assay: Hypertensive effect in Wistar rat assessed as mean pressor response at 10 umol/kg in presence of phentolamine and reserpine; format: functional; in short: as §3
Rattus norvegicus [7] = assay: Hypertensive effect in Wistar rat assessed as mean pressor response at 10 umol/kg; format: functional; in short: as §3
Rattus norvegicus [8] = assay: Hypertensive effect in Wistar rat assessed as mean arterial pressure at 1 umol/kg; format: functional, Artery; in short: as §3
Rattus norvegicus [9] = assay: Hypertensive effect in Wistar rat assessed as increase in blood pressure at 20 umol/kg administered repeatedly after 15 mins in presence of reserpine; format: functional, organism-based; in short: as §2
Rattus norvegicus [10] = assay: Hypertensive effect in Wistar rat assessed as increase in blood pressure at 20 umol/kg administered repeatedly followed by infusion of 128 umol/kg for 90 secs in presence of reserpine; format: functional; in short: as §2
Rattus norvegicus [11] = assay: Hypertensive effect in Wistar rat assessed as mean arterial pressure at 10 umol/kg in presence of reserpine; format: functional, Artery; in short: as §3
Rattus norvegicus [12] = assay: Hypertensive effect in Wistar rat assessed as increase in mean arterial pressure at 10 umol/kg relative to control; format: functional, Artery; in short: as §3
Rattus norvegicus [13] = assay: Hypertensive effect in Wistar rat assessed as mean pressor response at 10 umol/kg in presence of reserpine; format: functional; in short: as §3
Cavia porcellus [14] = species on record: Cavia porcellus; assay: Agonist activity at alpha-adrenergic receptor in guinea pig aortic strip assessed as induction of contraction relative to norepinephrine; in short: as §1
Rattus norvegicus [15] = assay: Hypertensive effect in Wistar rat assessed as mean arterial pressure at 10 umol/kg in presence of phentolamine; format: functional, Artery; in short: as §3
Rattus norvegicus [16] = assay: Hypertensive effect in Wistar rat assessed as mean pressor response at 1 umol/kg; format: functional; in short: as §3
Rattus norvegicus [17] = assay: Hypertensive effect in Wistar rat assessed as tachyphylaxis at 20 umol/kg administered repeatedly followed by infusion of 128 umol/kg for 90 secs in presence of reserpine; format: functional, organism-based; in short: as §2
Rattus norvegicus [18] = assay: Hypertensive effect in Wistar rat assessed as mean arterial pressure at 10 umol/kg; format: functional, Artery; in short: as §3
Rattus norvegicus [19] = assay: Hypertensive effect in Wistar rat assessed as mean arterial pressure at 1 umol/kg in presence of reserpine; format: functional, Artery; in short: as §3
Cavia porcellus [20] = species on record: Cavia porcellus; assay: Agonist activity at alpha-adrenergic receptor in guinea pig aortic strip assessed as induction of contraction up to 3 x 10^-3 M in presence of phentolamine
Rattus norvegicus [21] = assay: Hypertensive effect in Wistar rat assessed as mean arterial pressure at 10 umol/kg in presence of phentolamine and reserpine; format: functional, Artery; in short: as §3
Rattus norvegicus [22] = assay: Hypertensive effect in Wistar rat assessed as increase in heart rate at 100 nmol/kg up to 1 min (reference value: 1 +/- 0.1 beats/min); format: functional; details: in the assay text read “up to 15 mins” for “up to 1 min”
In short: (§4)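 Intact rats; femoral or jugular vein cannulated. Doses of 1–1000 nmol/kg given as a 0.5 mL/kg iv saline bolus, each followed by a heparinized saline flush. Arterial pressure and heart rate taken from the oxygraph recording. A saline control was injected first. For the propranolol group, 1.0 mg/kg propranolol was given 5 min before 1.0 μmol/kg. Means ± SEM, n=3–4.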

Rattus norvegicus [23] = assay: Hypertensive effect in Wistar rat assessed as increase in heart rate at 10 nmol/kg (reference value: 1 +/- 0.1 beats/min); format: functional; in short: as §4
Rattus norvegicus [24] = assay: Hypertensive effect in Wistar rat assessed as increase in heart rate at 1000 nmol/kg (reference value: 1 +/- 0.1 beats/min); format: functional; in short: as §4
Cavia porcellus [25] = species on record: Cavia porcellus; assay: Ratio of relative activity for guinea pig beta-2 adrenergic receptor to relative activity for guinea pig beta-1 adrenergic receptor
[26] = biological target: Beta-1 adrenergic receptor (Cavia porcellus) (UniProt B0FL73); assay: Agonist activity at beta-1 adrenergic receptor in guinea pig atria assessed as effect on atrial rate relative to (R,S)-isoproterenol; details: Cardiac atrium
In short: (§5)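 Guinea pig atria (male, 400–900 g; some given reserpine 5.0 mg/kg ip 24 h before) in oxygenated bath at 37.0 °C, diastolic tension 1 g, steady beating reached first. Cumulative doses given 1 min apart. […] Points are means of ≥4 atria.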

Rattus norvegicus [27] = assay: Hypertensive effect in Wistar rat assessed as change in mean arterial pressure at 1000 nmol/kg in presence of propranolol (reference value: 7 +/- 2 mmHg); format: functional, Artery; in short: as §4
[28] = biological target: Beta-2 adrenergic receptor (Cavia porcellus) (UniProt Q8K4Z4); details: Trachea
Rattus norvegicus [29] = assay: Hypertensive effect in Wistar rat assessed as change in mean arterial pressure at 100 nmol/kg up to 15 mins (reference value: 7 +/- 2 mmHg); format: functional, Artery; details: in the assay text read “up to 1 min” for “up to 15 mins”; in short: as §4
[30] = biological target: Beta-1 adrenergic receptor (Cavia porcellus) (UniProt B0FL73); details: Cardiac atrium
[31] = biological target: Beta-1 adrenergic receptor (Cavia porcellus) (UniProt B0FL73); assay: Positive chronotropic activity at beta-1 adrenergic receptor in guinea pig atria assessed as effect on force of atrial contraction up to 3 x 10^-4 M in presence of propranolol; details: Cardiac atrium, in the assay text read “atrial rate” for “force of atrial contraction”
In short: (§6)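 Cumulative dosing of guinea pig atria up to 3×10⁻⁴ M with 10⁻⁶ M propranolol in the bath, at 37.0 °C with 1 g diastolic tension.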

[32] = biological target: Beta-2 adrenergic receptor (Cavia porcellus) (UniProt Q8K4Z4); assay: Agonist activity at beta-2 adrenergic receptor in guinea pig trachea assessed as tracheal relaxation relative to (R,S)-isoproterenol; parameters: Activity: scale not given: the % may be the effect or the level left
In short: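 Tracheal chain from male guinea pig (some reserpine-pretreated, 5.0 mg/kg ip 24 h before), equilibrated 30 min at 1 g tension and contracted with 3.0×10⁻⁶ M methacholine for 10 min.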

Rattus norvegicus [33] = assay: Hypertensive effect in Wistar rat assessed as change in mean arterial pressure at 1000 nmol/kg (reference value: 7 +/- 2 mmHg); format: functional, Artery; in short: as §4
[34] = biological target: Beta-1 adrenergic receptor (Cavia porcellus) (UniProt B0FL73); assay: Agonist activity at beta-1 adrenergic receptor in guinea pig atria assessed as effect on force of atrial contraction relative to (R,S)-isoproterenol; details: Cardiac atrium; in short: as §5
Rattus norvegicus [35] = assay: Hypertensive effect in Wistar rat assessed as increase in heart rate at 1 nmol/kg (reference value: 1 +/- 0.1 beats/min); format: functional; in short: as §4
[36] = biological target: Beta-1 adrenergic receptor (Cavia porcellus) (UniProt B0FL73); assay: Ionotropic activity at beta-1 adrenergic receptor in guinea pig atria assessed as effect on atrial rate up to 3 x 10^-4 M in presence of propranolol; details: Cardiac atrium, in the assay text read “force of atrial contraction” for “atrial rate”; in short: as §6
Rattus norvegicus [37] = assay: Hypertensive effect in Wistar rat assessed as change in mean arterial pressure at 1 nmol/kg (reference value: 7 +/- 2 mmHg); format: functional, Artery; in short: as §4
Rattus norvegicus [38] = assay: Hypertensive effect in Wistar rat assessed as change in mean arterial pressure at 10 nmol/kg (reference value: 7 +/- 2 mmHg); format: functional, Artery; in short: as §4
[39] = biological target: Beta-1 adrenergic receptor (Cavia porcellus) (UniProt B0FL73); details: Cardiac atrium; remark: listed apart in the source
Rattus norvegicus [40] = assay: Hypertensive effect in Wistar rat assessed as increase in heart rate at 1000 nmol/kg in presence of propranolol (reference value: 1 +/- 0.1 beats/min); format: functional; in short: as §4
[41] = biological target: Beta-2 adrenergic receptor (Cavia porcellus) (UniProt Q8K4Z4); assay: Agonist activity at beta-2 adrenergic receptor in guinea pig trachea assessed as tracheal relaxation in presence of propranolol
[42] = biological target: Beta-2 adrenergic receptor (Cavia porcellus) (UniProt Q8K4Z4); details: Trachea; remark: listed apart in the source
[43] = Octanol-water partition coefficient, log P of the compound; format: physicochemical

Chain of Beta-1 adrenergic receptor (Cavia porcellus) (B0FL73 1-467): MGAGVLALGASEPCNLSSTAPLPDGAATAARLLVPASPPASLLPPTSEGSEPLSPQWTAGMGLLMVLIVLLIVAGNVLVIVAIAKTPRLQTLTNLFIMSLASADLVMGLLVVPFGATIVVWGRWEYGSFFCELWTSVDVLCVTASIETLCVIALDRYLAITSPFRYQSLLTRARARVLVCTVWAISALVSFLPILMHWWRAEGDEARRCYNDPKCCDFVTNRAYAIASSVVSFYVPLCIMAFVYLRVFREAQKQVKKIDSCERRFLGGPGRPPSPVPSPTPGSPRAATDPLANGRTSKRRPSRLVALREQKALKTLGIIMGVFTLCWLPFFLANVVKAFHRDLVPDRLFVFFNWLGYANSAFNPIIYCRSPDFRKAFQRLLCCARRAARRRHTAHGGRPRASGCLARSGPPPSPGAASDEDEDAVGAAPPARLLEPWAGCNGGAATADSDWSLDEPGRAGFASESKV
Chain of Beta-2 adrenergic receptor (Cavia porcellus) (Q8K4Z4 whole entry, looked up): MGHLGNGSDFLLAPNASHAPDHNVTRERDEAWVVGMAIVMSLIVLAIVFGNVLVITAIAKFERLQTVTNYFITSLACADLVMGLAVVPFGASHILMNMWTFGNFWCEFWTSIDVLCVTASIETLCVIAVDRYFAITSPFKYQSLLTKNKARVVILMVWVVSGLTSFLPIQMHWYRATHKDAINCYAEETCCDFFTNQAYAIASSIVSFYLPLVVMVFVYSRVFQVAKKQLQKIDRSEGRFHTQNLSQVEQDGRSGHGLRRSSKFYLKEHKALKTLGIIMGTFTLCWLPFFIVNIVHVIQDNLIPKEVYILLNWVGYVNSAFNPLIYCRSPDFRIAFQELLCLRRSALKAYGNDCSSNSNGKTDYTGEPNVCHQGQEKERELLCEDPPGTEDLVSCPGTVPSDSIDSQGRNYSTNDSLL

In the case of `N[C@@H](Cc1ccc2[nH]cnc2c1)C(=O)O`, the Ki [1] is reported as 20 µM.

`CC(C)NCC(O)c1ccc2[nH]c(=O)[nH]c2c1` (configuration not stated) showed an inhibition in vivo at 0.1 mg/kg (Felis catus) of 35%.

Compound `NC[C@H](O)c1ccc(O)c(O)c1` has an ED50 (Cavia porcellus [2]) of 1.1 µM.

In the case of `NCC(O)c1ccc2[nH]cnc2c1` (racemic), the Activity (Rattus norvegicus [3]) is reported as 150 mmHg, the Activity (Rattus norvegicus [4]) is reported as -4 mmHg and the Activity (Rattus norvegicus [5]) is reported as 9 mmHg. For the same compound, the Activity (Rattus norvegicus [6]) was -5 mmHg, the Activity (Rattus norvegicus [7]) was 39 mmHg and the Activity (Rattus norvegicus [8]) was 82 mmHg. For the same compound, the Activity (Rattus norvegicus [9]) was “inactive”, the Activity (Rattus norvegicus [10]) was 150 mmHg and the Activity (Rattus norvegicus [11]) was 70 mmHg. For the same compound, the Activity (Rattus norvegicus [12]) was 40%, the Activity (Rattus norvegicus [13]) was 40 mmHg and the Activity (Cavia porcellus [14]) was 41%. For the same compound, the Activity (Rattus norvegicus [15]) was 46 mmHg, the ED50 (Cavia porcellus [2]) was 8 µM and the Activity (Rattus norvegicus [16]) was 8 mmHg. For the same compound, the Activity (Rattus norvegicus [17]) was “inactive”, the Activity (Rattus norvegicus [18]) was 98 mmHg and the Activity (Rattus norvegicus [19]) was 73 mmHg. The Activity (Cavia porcellus [20]) was “inactive” and the Activity (Rattus norvegicus [21]) was 48 mmHg.

For `CC(C)NCC(O)c1ccc2[nH]cnc2c1` (racemic), the Activity (Rattus norvegicus [22]) was 65 bpm, the Activity (Rattus norvegicus [23]) was 12 bpm and the Activity (Rattus norvegicus [24]) was 59 bpm. For the same compound, the Ratio (Cavia porcellus [25]) was 13.5, the %max [26] was 50% and the Activity [26] was 0.355%. For the same compound, the Activity (Rattus norvegicus [27]) was 3 mmHg, the ED50 [28] was 1.6 µM and the pD2 [28] was 5.78. The Activity (Rattus norvegicus [29]) was -12 mmHg, the ED50 [30] was 3.8 µM and the pD2 [30] was 5.42. For the same compound, the Activity [31] was “inactive”, the %max [32] was 58% and the Activity [32] was 4.79%. It also gave an Activity (Rattus norvegicus [33]) of -30 mmHg, a %max [34] of 33% and an Activity (Rattus norvegicus [35]) of 1 bpm. For the same compound, the Activity [36] was “inactive”, the Activity (Rattus norvegicus [37]) was 4 mmHg and the Activity (Rattus norvegicus [38]) was -6 mmHg. It also gave an ED50 [39] of 6.2 µM, a pD2 [39] of 5.21 and an Activity (Rattus norvegicus [40]) of 13 bpm. For the same compound, the fold change (FC) [41] was 2.

In the case of `CC(C)NCC(O)c1ccc(O)c(O)c1` (racemic), the ED50 [28] is reported as 7.8 ×10⁻⁸ M, the pD2 [28] is reported as 7.1 and the ED50 [42] is reported as 2.1 ×10⁻⁸ M.

Work on `Oc1ccccc1O` [CATECHOL] yielded a logP [43] of 0.88.
